Laboratory results from ChEMBL document CHEMBL3797186, “Single Residue Substitutions That Confer Voltage-Gated Sodium Ion Channel Subtype Selectivity in the NaV1.7 Inhibitory Peptide GpTx-1” (J Med Chem, 2016).
Positions of bridges follow the written chain, without caps; N, C: chain ends. Residues, ends and D or L forms follow the SMILES beside them.

Columns and labels:
[1] = target: Sodium channel protein type 5 subunit alpha (Homo sapiens, UniProt Q14524); assay: Inhibition of human Nav1.5 expressed in HEK293 cells assessed as inward peak current by ion-works quattro patch clamp electrophysiology method; format: cell-based
Summary of the method: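 Stable HEK293 line expressing human NaV1.5, recorded by population patch clamp on the IonWorks Quattro.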

[2] = target: Sodium channel protein type 9 subunit alpha (Homo sapiens, UniProt Q15858); assay: Inhibition of human Nav1.7 expressed in HEK293 cells assessed as inward peak current by ion-works quattro patch clamp electrophysiology method; format: cell-based
Sodium channel protein type 9 subunit alpha, sequence (Q15858 whole entry): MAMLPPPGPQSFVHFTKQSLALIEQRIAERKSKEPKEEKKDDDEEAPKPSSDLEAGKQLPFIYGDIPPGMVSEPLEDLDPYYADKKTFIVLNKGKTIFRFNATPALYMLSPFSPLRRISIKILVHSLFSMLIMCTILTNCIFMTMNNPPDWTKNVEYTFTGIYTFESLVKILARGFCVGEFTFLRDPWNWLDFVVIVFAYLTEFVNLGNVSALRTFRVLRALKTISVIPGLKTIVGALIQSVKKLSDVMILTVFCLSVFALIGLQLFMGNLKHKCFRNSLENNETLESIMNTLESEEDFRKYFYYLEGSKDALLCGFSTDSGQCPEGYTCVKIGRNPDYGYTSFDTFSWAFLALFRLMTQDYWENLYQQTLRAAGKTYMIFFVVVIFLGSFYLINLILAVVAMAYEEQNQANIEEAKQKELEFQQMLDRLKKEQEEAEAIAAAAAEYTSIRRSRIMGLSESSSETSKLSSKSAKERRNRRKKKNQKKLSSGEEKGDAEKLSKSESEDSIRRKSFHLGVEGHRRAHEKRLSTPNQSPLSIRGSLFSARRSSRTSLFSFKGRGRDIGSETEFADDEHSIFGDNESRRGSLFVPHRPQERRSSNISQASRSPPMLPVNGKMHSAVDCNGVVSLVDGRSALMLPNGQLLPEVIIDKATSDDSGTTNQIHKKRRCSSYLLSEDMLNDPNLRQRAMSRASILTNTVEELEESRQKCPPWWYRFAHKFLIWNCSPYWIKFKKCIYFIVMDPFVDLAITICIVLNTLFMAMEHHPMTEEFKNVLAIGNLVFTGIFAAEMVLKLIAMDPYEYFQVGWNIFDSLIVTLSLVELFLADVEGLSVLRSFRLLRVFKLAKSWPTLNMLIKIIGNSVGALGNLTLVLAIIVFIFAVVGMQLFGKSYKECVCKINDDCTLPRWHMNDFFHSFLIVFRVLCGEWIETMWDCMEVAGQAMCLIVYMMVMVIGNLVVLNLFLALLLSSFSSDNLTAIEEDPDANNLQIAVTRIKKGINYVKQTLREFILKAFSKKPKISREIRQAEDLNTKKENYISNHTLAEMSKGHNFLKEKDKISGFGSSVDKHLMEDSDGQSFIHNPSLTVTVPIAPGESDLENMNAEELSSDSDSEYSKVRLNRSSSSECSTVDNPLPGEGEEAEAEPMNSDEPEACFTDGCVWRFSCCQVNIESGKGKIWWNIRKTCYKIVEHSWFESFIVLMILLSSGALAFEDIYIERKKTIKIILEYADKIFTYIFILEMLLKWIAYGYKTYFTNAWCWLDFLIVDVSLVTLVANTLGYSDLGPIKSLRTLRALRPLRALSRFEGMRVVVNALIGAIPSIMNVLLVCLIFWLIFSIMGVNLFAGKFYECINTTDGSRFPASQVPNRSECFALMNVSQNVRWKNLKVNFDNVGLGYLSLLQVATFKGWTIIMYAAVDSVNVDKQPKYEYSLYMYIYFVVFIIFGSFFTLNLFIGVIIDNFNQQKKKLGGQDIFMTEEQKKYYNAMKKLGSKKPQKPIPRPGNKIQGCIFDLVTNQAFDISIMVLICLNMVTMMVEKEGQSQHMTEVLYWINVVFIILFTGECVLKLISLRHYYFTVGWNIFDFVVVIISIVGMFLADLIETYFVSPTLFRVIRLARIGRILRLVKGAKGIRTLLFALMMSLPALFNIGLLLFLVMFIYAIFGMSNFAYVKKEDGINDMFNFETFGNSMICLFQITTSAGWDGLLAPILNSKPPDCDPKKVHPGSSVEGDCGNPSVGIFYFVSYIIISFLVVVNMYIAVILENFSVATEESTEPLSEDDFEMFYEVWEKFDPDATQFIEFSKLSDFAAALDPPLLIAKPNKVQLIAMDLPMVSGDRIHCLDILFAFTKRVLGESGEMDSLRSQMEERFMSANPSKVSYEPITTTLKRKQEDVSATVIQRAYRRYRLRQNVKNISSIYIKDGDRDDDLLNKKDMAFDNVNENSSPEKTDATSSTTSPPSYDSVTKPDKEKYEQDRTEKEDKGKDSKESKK

Sodium channel protein type 5 subunit alpha, sequence (Q14524 whole entry): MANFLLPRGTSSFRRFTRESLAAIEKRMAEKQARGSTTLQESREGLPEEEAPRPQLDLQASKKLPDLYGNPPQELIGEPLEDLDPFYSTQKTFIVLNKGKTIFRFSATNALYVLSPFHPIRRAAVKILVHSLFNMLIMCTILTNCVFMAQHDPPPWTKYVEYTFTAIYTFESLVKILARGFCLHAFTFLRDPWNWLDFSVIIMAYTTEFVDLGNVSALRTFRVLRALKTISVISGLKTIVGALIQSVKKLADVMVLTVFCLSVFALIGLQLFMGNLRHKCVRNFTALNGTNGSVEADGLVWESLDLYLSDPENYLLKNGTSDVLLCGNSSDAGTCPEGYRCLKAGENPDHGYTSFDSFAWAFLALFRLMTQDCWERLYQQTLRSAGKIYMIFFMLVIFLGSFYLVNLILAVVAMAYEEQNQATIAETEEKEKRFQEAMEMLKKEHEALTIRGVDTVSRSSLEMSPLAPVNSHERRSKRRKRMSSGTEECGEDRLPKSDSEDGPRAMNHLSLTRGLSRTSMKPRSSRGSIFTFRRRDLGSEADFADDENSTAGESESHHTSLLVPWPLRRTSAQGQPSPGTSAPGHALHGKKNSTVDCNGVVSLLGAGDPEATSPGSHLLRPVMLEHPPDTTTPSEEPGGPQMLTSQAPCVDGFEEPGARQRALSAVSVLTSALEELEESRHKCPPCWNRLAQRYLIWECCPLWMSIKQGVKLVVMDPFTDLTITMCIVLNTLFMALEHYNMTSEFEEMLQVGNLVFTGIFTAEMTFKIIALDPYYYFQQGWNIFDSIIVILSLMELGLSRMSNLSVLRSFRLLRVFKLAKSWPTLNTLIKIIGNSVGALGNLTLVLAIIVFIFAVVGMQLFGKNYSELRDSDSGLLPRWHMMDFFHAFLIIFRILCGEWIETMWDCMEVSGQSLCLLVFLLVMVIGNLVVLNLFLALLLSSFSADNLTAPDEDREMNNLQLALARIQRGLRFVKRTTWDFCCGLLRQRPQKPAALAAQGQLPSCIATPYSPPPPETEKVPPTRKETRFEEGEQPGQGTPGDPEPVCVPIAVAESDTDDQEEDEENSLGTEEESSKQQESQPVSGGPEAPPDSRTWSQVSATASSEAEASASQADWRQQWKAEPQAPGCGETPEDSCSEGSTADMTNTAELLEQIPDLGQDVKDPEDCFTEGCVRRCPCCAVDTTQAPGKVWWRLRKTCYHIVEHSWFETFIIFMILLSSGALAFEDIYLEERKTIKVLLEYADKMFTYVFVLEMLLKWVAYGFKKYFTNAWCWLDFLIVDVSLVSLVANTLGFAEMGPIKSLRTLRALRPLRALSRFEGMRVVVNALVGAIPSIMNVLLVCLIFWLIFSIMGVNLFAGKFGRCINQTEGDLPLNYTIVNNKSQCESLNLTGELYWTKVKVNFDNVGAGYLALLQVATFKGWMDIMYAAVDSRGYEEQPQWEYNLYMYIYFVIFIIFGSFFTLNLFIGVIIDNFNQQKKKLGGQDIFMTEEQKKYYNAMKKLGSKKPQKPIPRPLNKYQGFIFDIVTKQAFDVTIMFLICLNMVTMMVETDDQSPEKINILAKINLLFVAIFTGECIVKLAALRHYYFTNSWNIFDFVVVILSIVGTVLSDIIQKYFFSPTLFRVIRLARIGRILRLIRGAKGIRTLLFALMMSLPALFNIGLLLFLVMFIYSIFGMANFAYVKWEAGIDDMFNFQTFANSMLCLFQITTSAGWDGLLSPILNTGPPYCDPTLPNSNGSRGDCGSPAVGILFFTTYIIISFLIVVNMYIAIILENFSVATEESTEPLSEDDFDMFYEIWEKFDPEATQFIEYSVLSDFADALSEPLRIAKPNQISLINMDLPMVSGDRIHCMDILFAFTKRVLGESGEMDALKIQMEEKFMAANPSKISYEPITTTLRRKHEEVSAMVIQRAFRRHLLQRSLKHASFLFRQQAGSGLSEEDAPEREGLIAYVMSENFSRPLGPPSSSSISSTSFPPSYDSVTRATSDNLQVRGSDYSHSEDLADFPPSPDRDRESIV

With CC[C@H](C)[C@@H]1NC(=O)[C@@H]2CSSC[C@@H]3NC(=O)[C@H](C(C)C)NC(=O)[C@H](CC(C)C)NC(=O)[C@H](CCCCN)NC(=O)[C@@H]4CCCN4C(=O)[C@H](CCCNC(=N)N)NC(=O)[C@H](CSSC[C@H](NC(=O)[C@@H](N)CC(=O)O)C(=O)N[C@@H](CC(C)C)C(=O)NCC(=O)N[C@@H](Cc4ccccc4)C(=O)N[C@@H](CCSC)C(=O)N[C@@H](CCCNC(=N)N)C(=O)N[C@@H](CCCCN)C(=O)N2)NC(=O)[C@H](CSSC[C@@H](C(=O)N[C@@H](CCCCN)C(=O)N[C@@H](Cc2ccc(O)cc2)C(=O)N[C@H](C(=O)N[C@@H](Cc2ccccc2)C(N)=O)C(C)C)NC(=O)[C@H](Cc2c[nH]c4ccccc24)NC(=O)[C@H](CCCCN)NC(=O)[C@H](Cc2cnc[nH]2)NC(=O)[C@H]([C@@H](C)O)NC(=O)[C@H](CCCNC(=N)N)NC(=O)[C@H](CO)NC3=O)NC(=O)[C@H](CCCCN)NC(=O)[C@H](CC(=O)O)NC(=O)[C@H](CC(N)=O)NC(=O)[C@H](CC(=O)O)NC(=O)[C@@H]2CCCN2C1=O (H-DCLGFMRKCIPDNDKCCRPKLVCSRTHKWCKYVF-NH2; disulfide 2-17, 9-23, 16-30) the IC50 [1] was over 5 µM and the IC50 [2] was 0.63 µM.
Molecule CC[C@H](C)[C@@H]1NC(=O)[C@@H]2CSSC[C@@H]3NC(=O)[C@H](C(C)C)NC(=O)[C@H](CC(C)C)NC(=O)[C@H](CCC(=O)O)NC(=O)[C@@H]4CCCN4C(=O)[C@H](CCCNC(=N)N)NC(=O)[C@H](CSSC[C@H](NC(=O)[C@@H](N)CC(=O)O)C(=O)N[C@@H](CC(C)C)C(=O)NCC(=O)N[C@@H](Cc4ccccc4)C(=O)N[C@@H](CCSC)C(=O)N[C@@H](CCCNC(=N)N)C(=O)N[C@@H](CCCCN)C(=O)N2)NC(=O)[C@H](CSSC[C@@H](C(=O)N[C@@H](CCCCN)C(=O)N[C@@H](Cc2ccc(O)cc2)C(=O)N[C@H](C(=O)N[C@@H](Cc2ccccc2)C(N)=O)C(C)C)NC(=O)[C@H](Cc2c[nH]c4ccccc24)NC(=O)[C@H](CCCCN)NC(=O)[C@H](Cc2cnc[nH]2)NC(=O)[C@H]([C@@H](C)O)NC(=O)[C@H](CCCNC(=N)N)NC(=O)[C@H](CO)NC3=O)NC(=O)[C@H](CCCCN)NC(=O)[C@H](CC(=O)O)NC(=O)[C@H](CC(N)=O)NC(=O)[C@H](CC(=O)O)NC(=O)[C@@H]2CCCN2C1=O (H-DCLGFMRKCIPDNDKCCRPELVCSRTHKWCKYVF-NH2; disulfide 2-17, 9-23, 16-30) has an IC50 [1] of over 5 µM and an IC50 [2] of 1.4 µM.
In the case of CC[C@H](C)[C@@H]1NC(=O)[C@H]2CSSC[C@H]3NC(=O)[C@H](C(C)C)NC(=O)[C@H](CC(C)C)NC(=O)[C@H](CC(N)=O)NC(=O)[C@@H]4CCCN4C(=O)[C@H](CCCNC(=N)N)NC(=O)[C@H](CSSC[C@H](NC(=O)[C@@H](N)CC(=O)O)C(=O)N[C@@H](CC(C)C)C(=O)NCC(=O)N[C@@H](Cc4ccccc4)C(=O)N[C@@H](CCSC)C(=O)N[C@@H](CCCNC(=N)N)C(=O)N[C@@H](CCCCN)C(=O)N2)NC(=O)[C@@H](CSSC[C@@H](C(=O)N[C@@H](CCCCN)C(=O)N[C@@H](Cc2ccc(O)cc2)C(=O)N[C@H](C(=O)N[C@@H](Cc2ccccc2)C(N)=O)C(C)C)NC(=O)[C@H](Cc2c[nH]c4ccccc24)NC(=O)[C@H](C)NC(=O)[C@H](Cc2cnc[nH]2)NC(=O)[C@H]([C@@H](C)O)NC(=O)[C@H](CCCNC(=N)N)NC(=O)[C@H](CO)NC3=O)NC(=O)[C@H](CCCCN)NC(=O)[C@H](CC(=O)O)NC(=O)[C@H](CC(N)=O)NC(=O)[C@H](CC(=O)O)NC(=O)[C@@H]2CCCN2C1=O, the IC50 [1] is reported as over 5 µM and the IC50 [2] is reported as 0.47 µM.
Work on CC[C@H](C)[C@@H]1NC(=O)[C@@H]2CSSC[C@@H]3NC(=O)[C@H](C(C)C)NC(=O)[C@H](CC(C)C)NC(=O)[C@H](CC(N)=O)NC(=O)[C@@H]4CCCN4C(=O)[C@H](CCCNC(=N)N)NC(=O)[C@H](CSSC[C@H](NC(=O)[C@@H](N)CC(=O)O)C(=O)N[C@@H](CC(C)C)C(=O)NCC(=O)N[C@@H](Cc4ccccc4)C(=O)N[C@@H](CCSC)C(=O)N[C@@H](CCCNC(=N)N)C(=O)N[C@@H](CCCCN)C(=O)N2)NC(=O)[C@H](CSSC[C@@H](C(=O)N[C@@H](CCCCN)C(=O)N[C@@H](Cc2ccc(O)cc2)C(=O)N[C@H](C(=O)N[C@@H](Cc2ccccc2)C(N)=O)C(C)C)NC(=O)[C@H](CCCCN)NC(=O)[C@H](CCCCN)NC(=O)[C@H](Cc2cnc[nH]2)NC(=O)[C@H]([C@@H](C)O)NC(=O)[C@H](CCCNC(=N)N)NC(=O)[C@H](CO)NC3=O)NC(=O)[C@H](CCCCN)NC(=O)[C@H](CC(=O)O)NC(=O)[C@H](CC(N)=O)NC(=O)[C@H](CC(=O)O)NC(=O)[C@@H]2CCCN2C1=O (H-DCLGFMRKCIPDNDKCCRPNLVCSRTHKKCKYVF-NH2; disulfide 2-17, 9-23, 16-30) yielded an IC50 [1] of over 5 µM and an IC50 [2] of over 5 µM.
Work on CC[C@H](C)[C@@H]1NC(=O)[C@@H]2CSSC[C@@H]3NC(=O)[C@H](C(C)C)NC(=O)[C@H](Cc4c[nH]c5ccccc45)NC(=O)[C@H](CC(N)=O)NC(=O)[C@@H]4CCCN4C(=O)[C@H](CCCNC(=N)N)NC(=O)[C@H](CSSC[C@H](NC(=O)[C@@H](N)CC(=O)O)C(=O)N[C@@H](CC(C)C)C(=O)NCC(=O)N[C@@H](Cc4ccccc4)C(=O)N[C@@H](CCSC)C(=O)N[C@@H](CCCNC(=N)N)C(=O)N[C@@H](CCCCN)C(=O)N2)NC(=O)[C@H](CSSC[C@@H](C(=O)N[C@@H](CCCCN)C(=O)N[C@@H](Cc2ccc(O)cc2)C(=O)N[C@H](C(=O)N[C@@H](Cc2ccccc2)C(N)=O)C(C)C)NC(=O)[C@H](Cc2c[nH]c4ccccc24)NC(=O)[C@H](CCCCN)NC(=O)[C@H](Cc2cnc[nH]2)NC(=O)[C@H]([C@@H](C)O)NC(=O)[C@H](CCCNC(=N)N)NC(=O)[C@H](CO)NC3=O)NC(=O)[C@H](CCCCN)NC(=O)[C@H](CC(=O)O)NC(=O)[C@H](CC(N)=O)NC(=O)[C@H](CC(=O)O)NC(=O)[C@@H]2CCCN2C1=O (H-DCLGFMRKCIPDNDKCCRPNWVCSRTHKWCKYVF-NH2; disulfide 2-17, 9-23, 16-30) yielded an IC50 [1] of over 5 µM and an IC50 [2] of 0.11 µM.
CC[C@H](C)[C@@H]1NC(=O)[C@@H]2CSSC[C@@H]3NC(=O)[C@H](C(C)C)NC(=O)[C@H](CC(C)C)NC(=O)[C@H](CC(N)=O)NC(=O)[C@@H]4CCCN4C(=O)[C@H](CCCNC(=N)N)NC(=O)[C@H](CSSC[C@H](NC(=O)[C@@H](N)CC(=O)O)C(=O)N[C@@H](CC(C)C)C(=O)NCC(=O)N[C@@H](Cc4ccccc4)C(=O)N[C@@H](CCSC)C(=O)N[C@@H](CCCNC(=N)N)C(=O)N[C@@H](CCCCN)C(=O)N2)NC(=O)[C@H](CSSC[C@@H](C(=O)N[C@@H](CCCCN)C(=O)N[C@@H](CCC(=O)O)C(=O)N[C@H](C(=O)N[C@@H](Cc2ccccc2)C(N)=O)C(C)C)NC(=O)[C@H](Cc2c[nH]c4ccccc24)NC(=O)[C@H](CCCCN)NC(=O)[C@H](Cc2cnc[nH]2)NC(=O)[C@H]([C@@H](C)O)NC(=O)[C@H](CCCNC(=N)N)NC(=O)[C@H](CO)NC3=O)NC(=O)[C@H](CCCCN)NC(=O)[C@H](CC(=O)O)NC(=O)[C@H](CC(N)=O)NC(=O)[C@H](CC(=O)O)NC(=O)[C@@H]2CCCN2C1=O (H-DCLGFMRKCIPDNDKCCRPNLVCSRTHKWCKEVF-NH2; disulfide 2-17, 9-23, 16-30) showed an IC50 [1] of over 5 µM and an IC50 [2] of over 5 µM.
For CC[C@H](C)[C@@H]1NC(=O)[C@@H]2CSSC[C@@H]3NC(=O)[C@H](C(C)C)NC(=O)[C@H](CC(C)C)NC(=O)[C@H](CC(N)=O)NC(=O)[C@@H]4CCCN4C(=O)[C@H](CCCNC(=N)N)NC(=O)[C@H](CSSC[C@H](NC(=O)[C@@H](N)CC(=O)O)C(=O)N[C@@H](CC(C)C)C(=O)NCC(=O)N[C@@H](Cc4ccccc4)C(=O)N[C@@H](CCSC)C(=O)N[C@@H](CCCNC(=N)N)C(=O)N[C@@H](CCCCN)C(=O)N2)NC(=O)[C@H](CSSC[C@@H](C(=O)N[C@@H](CCCCN)C(=O)N[C@@H](Cc2ccc(O)cc2)C(=O)N[C@H](C(=O)N[C@@H](Cc2ccccc2)C(N)=O)C(C)C)NC(=O)[C@H](Cc2c[nH]c4ccccc24)NC(=O)[C@H](CCCCN)NC(=O)[C@H](Cc2cnc[nH]2)NC(=O)[C@H]([C@@H](C)O)NC(=O)[C@H](CCCNC(=N)N)NC(=O)[C@H](CO)NC3=O)NC(=O)[C@H](CCCNC(=N)N)NC(=O)[C@H](CC(=O)O)NC(=O)[C@H](CC(N)=O)NC(=O)[C@H](CC(=O)O)NC(=O)[C@@H]2CCCN2C1=O (H-DCLGFMRKCIPDNDRCCRPNLVCSRTHKWCKYVF-NH2; disulfide 2-17, 9-23, 16-30), the IC50 [1] was over 5 µM and the IC50 [2] was 0.22 µM.
CC[C@H](C)[C@@H]1NC(=O)[C@@H]2CSSC[C@@H]3NC(=O)[C@H](C(C)C)NC(=O)[C@H](CC(C)C)NC(=O)[C@H](CC(N)=O)NC(=O)[C@@H]4CCCN4C(=O)[C@H](CCCNC(=N)N)NC(=O)[C@H](CSSC[C@H](NC(=O)[C@@H](N)CC(=O)O)C(=O)N[C@@H](CCCCN)C(=O)NCC(=O)N[C@@H](Cc4ccccc4)C(=O)N[C@@H](CCSC)C(=O)N[C@@H](CCCNC(=N)N)C(=O)N[C@@H](CCCCN)C(=O)N2)NC(=O)[C@H](CSSC[C@@H](C(=O)N[C@@H](CCCCN)C(=O)N[C@@H](Cc2ccc(O)cc2)C(=O)N[C@H](C(=O)N[C@@H](Cc2ccccc2)C(N)=O)C(C)C)NC(=O)[C@H](Cc2c[nH]c4ccccc24)NC(=O)[C@H](CCCCN)NC(=O)[C@H](Cc2cnc[nH]2)NC(=O)[C@H]([C@@H](C)O)NC(=O)[C@H](CCCNC(=N)N)NC(=O)[C@H](CO)NC3=O)NC(=O)[C@H](CCCCN)NC(=O)[C@H](CC(=O)O)NC(=O)[C@H](CC(N)=O)NC(=O)[C@H](CC(=O)O)NC(=O)[C@@H]2CCCN2C1=O (H-DCKGFMRKCIPDNDKCCRPNLVCSRTHKWCKYVF-NH2; disulfide 2-17, 9-23, 16-30) was tested, and the IC50 [1] was over 5 µM and the IC50 [2] was 0.12 µM.
